Measured values: ChEMBL document CHEMBL4477201, “Imidazopyridine and Pyrazolopiperidine Derivatives as Novel Inhibitors of Serine Palmitoyl Transferase” (J Med Chem, 2016)
Active and inactive are the calls of the source. The rule behind the calls is not given here.

Key:
[1] = molecular target: T1, Serine palmitoyltransferase 1 (Homo sapiens, UniProt O15269); test: Inhibition of human SPT1 expressed in microsomes of HEK293 cells incubated for 1hr by LC/MS analysis
T1 sequence (O15269 whole entry): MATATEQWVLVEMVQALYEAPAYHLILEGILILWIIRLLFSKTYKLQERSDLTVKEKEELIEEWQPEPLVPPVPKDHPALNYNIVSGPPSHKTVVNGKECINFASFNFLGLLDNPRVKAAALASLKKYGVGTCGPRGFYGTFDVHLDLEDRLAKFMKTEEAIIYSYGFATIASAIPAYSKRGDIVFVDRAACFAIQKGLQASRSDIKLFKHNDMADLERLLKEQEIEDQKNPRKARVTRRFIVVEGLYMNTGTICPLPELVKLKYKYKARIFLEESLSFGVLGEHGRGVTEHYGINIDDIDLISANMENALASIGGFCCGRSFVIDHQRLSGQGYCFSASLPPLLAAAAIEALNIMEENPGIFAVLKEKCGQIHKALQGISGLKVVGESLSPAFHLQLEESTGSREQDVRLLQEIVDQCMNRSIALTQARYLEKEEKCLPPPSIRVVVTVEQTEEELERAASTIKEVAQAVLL
Summary of the method: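 SPT source was a microsomal fraction from HEK293 cells, with serine and palmitoyl coenzyme A as substrates. Formation of 3-ketodeoxysphinganine quantified by LC/MS. Inhibition determined at 10 concentrations per compound to give IC50.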

[2] = molecular target: T2, Serine palmitoyltransferase 1 (Homo sapiens) (UniProt O15269); test: (§1) Inhibition of SPT1 in human MCF7 cells assessed as suppression of 14C-serine incorporation into ceramide incubated for 2 hrs in presence of 4-HPR; format: cell-based
T2 sequence (whole entry): T1 sequence (O15269 whole entry)
Summary of the method: (§2)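 Human MCF-7 cells incubated 2 h with a range of compound concentrations or DMSO control media. Medium contained 14C-serine plus 25 uM 4-HPR to activate SPT. 14C-serine-labeled ceramide products quantified to give EC50.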

[3] = molecular target: T1, Serine palmitoyltransferase 1; test: as §1; format: cell-based; summary of the method: as §2
[4] = Fraction unbound in rat; format: ADME
Rattus norvegicus [5] = test: Increase in HDL level in cholic acid/cholesterol-fed Sprague-Dawley rat model of dyslipidemia administered bid through oral gavage measured after 1 week by FPLC analysis relative to vehicle-treated control; format: functional, organism-based
Summary of the method: (§3)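 Sprague Dawley rats fed a cholic acid/cholesterol diet for 14 days, then dosed orally BID for 7 days at five dose levels, n=6. Serum ceramides and VLDL and HDL cholesterol compared with vehicle (dose 0). Mean ± SEM; Dunnett's test, p<0.05.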

[6] = Dissociation constant, pKa of the compound; format: physicochemical
[7] = Lipophilicity, log P of compound; format: physicochemical; conditions: octanol/water
[8] = Drug uptake in diet-induced obese C57Bl/6 mouse liver at 1 mg/kg, po qd for 4 weeks measured 6 hrs post last dose; format: ADME, organism-based; conditions: read-out: Drug uptake
Summary of the method: (§4)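 Male DIO mice dosed orally for 4 weeks. Sacrificed 6 h after the last dose. Compound measured in serum (ng/mL) and liver (ng/g), and the liver:serum ratio calculated.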

[9] = AUC (0 to 24 hrs) in Sprague-Dawley rat at 1 mg/kg, iv; format: ADME, organism-based; set-up: time < 24 hr, dose 1 mg/kg, route intravenous; conditions: in vivo
Summary of the method: (§5)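 Single dose to fasted male Sprague Dawley rats, IV at 1 mg/kg or oral at 3 mg/kg. Plasma levels followed to derive AUC0-24hr, Cmax, half-life, Vdss and oral bioavailability.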

[10] = Cmax in Sprague-Dawley rat at 1 mg/kg, iv; format: ADME, organism-based; set-up: dose 1 mg/kg, route intravenous; conditions: in vivo; summary of the method: as §5
[11] = Half life in Sprague-Dawley rat at 1 mg/kg, iv; format: ADME, organism-based; conditions: in vivo; summary of the method: as §5
[12] = Volume of distribution at steady state in Sprague-Dawley rat at 1 mg/kg, iv; format: ADME, organism-based; conditions: in vivo, read-out: Vdss; summary of the method: as §5
[13] = AUC (0 to 24 hrs) in Sprague-Dawley rat at 3 mg/kg,po; format: ADME, organism-based; set-up: time < 24 hr, dose 3 mg/kg, route oral; conditions: in vivo; summary of the method: as §5
[14] = Cmax in Sprague-Dawley rat at 3 mg/kg,po; format: ADME, organism-based; set-up: dose 3 mg/kg, route oral; conditions: in vivo; summary of the method: as §5
[15] = Half life in Sprague-Dawley rat at 3 mg/kg,po; format: ADME, organism-based; conditions: in vivo; summary of the method: as §5
[16] = Volume of distribution at steady state in Sprague-Dawley rat at 3 mg/kg,po; format: ADME, organism-based; conditions: in vivo
Summary of the method: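 Male Sprague Dawley rats, fasted, single oral dose of 3 mg/kg. A parallel arm received 1 mg/kg IV. Plasma was sampled for pharmacokinetics over 0-24 hr. Steady-state volume of distribution is reported […], in mL/kg.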

[17] = Oral bioavailability in Sprague-Dawley rat at 3 mg/kg; format: ADME, organism-based; conditions: in vivo; summary of the method: as §5
Mus musculus [18] = test: Reduction in total plasma ceramide level in C57BL6 mouse administered through gavage after 6 hrs by mass spectrometry relative to vehicle-treated control; format: functional
Summary of the method: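 Normal C57bl6 mice given a single oral dose at six dose levels, n=3 per group. Plasma collected 6 h post dose. C16:0, C20:0, C22:0, C24:0 and C24:1 ceramides measured by mass spectrometry and summed; total reduction calculated versus vehicle. ED50 derived from the dose-response; mean ± SEM.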

Rattus norvegicus [19] = test: Reduction in vLDL level in cholic acid/cholesterol-fed Sprague-Dawley rat model of dyslipidemia at 60 mg/kg administered bid through oral gavage measured after 1 week by FPLC analysis relative to vehicle-treated control; format: functional, organism-based; summary of the method: as §3
Rattus norvegicus [20] = test: Reduction in total plasma ceramide level in cholic acid/cholesterol-fed Sprague-Dawley rat model of dyslipidemia at 30 to 60 mg/kg administered bid through oral gavage measured after 1 week by FPLC analysis relative to vehicle-treated control; format: functional, organism-based; summary of the method: as §3
Mus musculus [21] = test: Reduction in total plasma ceramide level in diet-induced obese C57BL6 mouse administered daily through oral gavage for 28 days measured 2 hrs post last dose relative to lean control; format: functional, organism-based
Summary of the method: (§6)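 DIO mice dosed orally for 28 days, with myriocin as positive control and lean mice as reference. Total and C18:0 plasma ceramides measured 2 h after the final dose.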

Mus musculus [22] = test: Reduction in plasma C18:0 ceramide level in diet-induced obese C57BL6 mouse at 1 to 60 mg/kg administered daily through oral gavage for 28 days measured 2 hrs post last dose relative to lean control; format: functional, organism-based; summary of the method: as §6
[23] = Toxicity in rat assessed as induction of gastric enteropathy during 14 days toxicology study; conditions: in vivo, 336 h
Mus musculus [24] = test: Reduction in serum insulin AUC in diet-induced obese C57BL6 mouse at 1 to 60 mg/kg, po qd for 4 weeks by oral glucose tolerance test relative to lean control; format: functional, organism-based
Summary of the method: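 After 4 weeks of oral dosing, DIO mice underwent an oral glucose tolerance test. Insulin and glucose AUC compared with lean mice; trend assessed by ANOVA trend analysis.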

[25] = Toxicity in diet-induced obese C57Bl/6 mouse assessed as change in food intake at 1 to 60 mg/kg, po qd for 4 weeks; format: organism-based; conditions: in vivo, 672 h
Summary of the method: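 Food intake monitored in DIO mice during 4 weeks of daily oral dosing.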

[26] = Drug uptake in diet-induced obese C57Bl/6 mouse serum at 1 mg/kg, po qd for 4 weeks measured 6 hrs post last dose; format: ADME, organism-based; conditions: read-out: Drug uptake; summary of the method: as §4
[27] = Drug uptake in diet-induced obese C57Bl/6 mouse serum at 3 mg/kg, po qd for 4 weeks measured 6 hrs post last dose; format: ADME, organism-based; conditions: read-out: Drug uptake; summary of the method: as §4
[28] = Drug uptake in diet-induced obese C57Bl/6 mouse serum at 10 mg/kg, po qd for 4 weeks measured 6 hrs post last dose; format: ADME, organism-based; conditions: read-out: Drug uptake; summary of the method: as §4
[29] = Drug uptake in diet-induced obese C57Bl/6 mouse serum at 30 mg/kg, po qd for 4 weeks measured 6 hrs post last dose; format: ADME, organism-based; conditions: read-out: Drug uptake; summary of the method: as §4
[30] = Drug uptake in diet-induced obese C57Bl/6 mouse serum at 60 mg/kg, po qd for 4 weeks measured 6 hrs post last dose; format: ADME, organism-based; conditions: read-out: Drug uptake; summary of the method: as §4
[31] = Drug uptake in diet-induced obese C57Bl/6 mouse liver at 3 mg/kg, po qd for 4 weeks measured 6 hrs post last dose; format: ADME, organism-based; conditions: read-out: Drug uptake; summary of the method: as §4
[32] = Drug uptake in diet-induced obese C57Bl/6 mouse liver at 10 mg/kg, po qd for 4 weeks measured 6 hrs post last dose; format: ADME, organism-based; conditions: read-out: Drug uptake; summary of the method: as §4
[33] = Drug uptake in diet-induced obese C57Bl/6 mouse liver at 30 mg/kg, po qd for 4 weeks measured 6 hrs post last dose; format: ADME, organism-based; conditions: read-out: Drug uptake; summary of the method: as §4
[34] = Drug uptake in diet-induced obese C57Bl/6 mouse liver at 60 mg/kg, po qd for 4 weeks measured 6 hrs post last dose; format: ADME, organism-based; conditions: read-out: Drug uptake; summary of the method: as §4
[35] = Ratio of drug uptake in diet-induced obese C57Bl/6 mouse liver to serum at 1 mg/kg, po qd for 4 weeks measured 6 hrs post last dose; format: ADME, organism-based; summary of the method: as §4
[36] = Ratio of drug uptake in diet-induced obese C57Bl/6 mouse liver to serum at 3 mg/kg, po qd for 4 weeks measured 6 hrs post last dose; format: ADME, organism-based; summary of the method: as §4
[37] = Ratio of drug uptake in diet-induced obese C57Bl/6 mouse liver to serum at 10 mg/kg, po qd for 4 weeks measured 6 hrs post last dose; format: ADME, organism-based; summary of the method: as §4
[38] = Ratio of drug uptake in diet-induced obese C57Bl/6 mouse liver to serum at 30 mg/kg, po qd for 4 weeks measured 6 hrs post last dose; format: ADME, organism-based; summary of the method: as §4
[39] = Ratio of drug uptake in diet-induced obese C57Bl/6 mouse liver to serum at 60 mg/kg, po qd for 4 weeks measured 6 hrs post last dose; format: ADME, organism-based; summary of the method: as §4
Mus musculus [40] = test: Reduction in total liver ceramide level in diet-induced obese C57BL6 mouse at 1 to 60 mg/kg administered daily through oral gavage for 28 days measured 6 hrs post last dose relative to lean control; format: functional, organism-based
Summary of the method: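 Liver total ceramide levels measured in DIO mice after 4 weeks of oral dosing.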

Mus musculus [41] = test: Reduction in plasma C18:0 ceramide level in diet-induced obese C57BL6 mouse at 0.5 mg/kg administered daily through oral gavage for 28 days measured 2 hrs post last dose relative to lean control; format: functional, organism-based
Summary of the method: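 DIO mice received daily oral doses for 4 weeks as part of a dose-response study. Plasma was sampled 2 h after the final dose. Total and C18:0 plasma ceramides were measured and compared with those of lean control mice. At the end of dosing, the same cohort underwent an oral glucose tolerance test.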

In the case of `CCCCCCC(=O)c1cc(-c2ccc(CC(=O)O)cc2)c2nccn2c1`, the IC50 [1] is reported as 5.19 nM, the inhibition [2] is reported as “Dose-dependent effect” and the EC50 [3] is reported as 977 nM. The fraction unbound [4] was under 0.02, the Activity (Rattus norvegicus [5]) was “Dose-dependent effect” and the pKa [6] was 4.73. For the same compound, the logP [7] was 3.97, the concentration at 6 h [8] was 463 ng/g and the AUC(0-t) at 24 h [9] was 1270 ng·h/mL. For the same compound, the Cmax [10] was 2540 ng/mL, the half-life [11] was 2.13 h and the Vd [12] was 0.574 L/kg. It also gave an AUC(0-t) at 24 h [13] of 2920 ng·h/mL, a Cmax [14] of 1500 ng/mL and a half-life [15] of 1.48 h. For the same compound, the Vdss [16] was 1.84 L/kg, the bioavailability [17] was 75% and the Activity (Mus musculus [18]) was “Dose-dependent effect”. For the same compound, the ED50 (Mus musculus [18]; C57BL6, po) was 1.04 mg/kg, the Activity (Rattus norvegicus [19]) was “Active” and the Activity (Rattus norvegicus [20]) was “Active”. The Activity (Mus musculus [21]) was “Dose-dependent effect”, the Activity (Mus musculus [22]) was “Active” and the Activity [23] was “Toxic”. For the same compound, the Activity (Mus musculus [24]) was “Active”, the Activity [25] was “Non-Toxic” and the concentration at 6 h [26] was 88 ng/mL. The concentration at 6 h [27] was 264 ng/mL, the concentration at 6 h [28] was 341 ng/mL and the concentration at 6 h [29] was 677 ng/mL. For the same compound, the concentration at 6 h [30] was 3350 ng/mL, the concentration at 6 h [31] was 789 ng/g and the concentration at 6 h [32] was 2850 ng/g. The concentration at 6 h [33] was 6580 ng/g, the concentration at 6 h [34] was 181000 ng/g and the Kp at 6 h [35] was 5. For the same compound, the Kp at 6 h [36] was 3, the Kp at 6 h [37] was 8 and the Kp at 6 h [38] was 10. For the same compound, the Kp at 6 h [39] was 54 and the Activity (Mus musculus [40]) was “Active”.
For `CCCCCCC(=O)CCCCCC/C=C/C[C@@H](O)[C@H](O)[C@@](N)(CO)C(=O)O` [MYRIOCIN], the EC50 [3] was 49.5 nM and the Activity (Mus musculus [41]) was “Active”.
